A short description of assay [1]: Selectivity index, ratio of CC50 for african green monkey (Cercopithecus aethiops) Vero cells to IC50 for chloroquine-sensitive Plasmodium falciparum 3D7. Format: functional.
The next assay has as its system Plasmodium falciparum. Description: Antimalarial activity against chloroquine-sensitive Plasmodium falciparum 3D7. Format: functional, organism-based.
Assay [2] has as its system Plasmodium yoelii nigeriensis. Description: Antimalarial activity against multidrug-resistant Plasmodium yoelii nigeriensis infected Swiss mice (Mus musculus) assessed as survival at 100 mg/kg, perorally for 4 days measured on day 7. Format: functional, organism-based. Details: dose 100 mg/kg. The method in brief: (§1)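 Swiss mice infected on day 0 with P. yoelii nigeriensis MDR (N67, chloroquine-resistant) parasitized cells. Groups of five mice received the test compound orally as an aqueous suspension at 50 or 100 mg/kg from day 0 to 4; five controls received vehicle only. Parasitaemia was read from tail-vein thin blood smears on days 4, 7, 14, 21 and 28, or until death.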

Assay [3] deals with Plasmodium yoelii nigeriensis. Nature of the assay: Antimalarial activity against multidrug-resistant Plasmodium yoelii nigeriensis infected Swiss mice (Mus musculus) assessed as suppression in parasitaemia at 100 mg/kg, perorally for 4 days measured on day 4. The assay is classed as functional. The following applies: 96 h, route oral. The method in brief:
as §1

The subject of assay [4] is Plasmodium yoelii nigeriensis. Description: Antimalarial activity against multidrug-resistant Plasmodium yoelii nigeriensis infected Swiss mice (Mus musculus) assessed as survival at 100 mg/kg, perorally for 4 days measured on day 28. The assay is classed as functional. The following applies: route oral. The gist of the method:
as §1

Assay [5] has as its system Plasmodium yoelii nigeriensis. Description: Antimalarial activity against multidrug-resistant Plasmodium yoelii nigeriensis infected Swiss mice (Mus musculus) assessed as suppression in parasitaemia at 100 mg/kg, perorally for 4 days measured on day 7. The assay is classed as functional. The conditions noted are these: route oral. The gist of the method: as §1

Converted amounts (≈) assume the structure as drawn. The source made the active and inactive calls. No cut-off for these calls is given here.

For orientation: IC50 means the concentration that inhibits the measured activity by half. What is called MIC is the lowest concentration found to suppress growth. `COc1cccc(Nc2ncnc3ccc(NC(=S)Nc4ccccc4)cc23)c1`: the “Ratio CC50/IC50” value in assay [1] is 38.7. In the assay on Plasmodium falciparum, this compound returned an IC50 of 0.258 µg/mL (≈ 0.643 µM) and an MIC of 2 µg/mL (≈ 4.98 µM).

Take `S=C(Nc1cccc(Cl)c1)Nc1ccc2ncnc(Nc3ccccc3)c2c1`: the “Ratio CC50/IC50” value in assay [1] is 29. For the same compound, in the assay with Plasmodium falciparum, the IC50 was determined as 0.813 µg/mL (≈ 2 µM) and the MIC turned out to be 2 µg/mL (≈ 4.93 µM).

Consider `COc1cccc(Nc2ncnc3ccc(NC(=S)Nc4cccc(F)c4)cc23)c1`, for which the “Ratio CC50/IC50” value in assay [1] is on record as 510.7. In the assay on Plasmodium falciparum, this compound came in with an IC50 of 0.0267 µg/mL (≈ 0.0636 µM) and an MIC of 1 µg/mL (≈ 2.38 µM).

As to `COc1ccc(Nc2ncnc3ccc(NC(=S)Nc4cccc(C#N)c4)cc23)cc1`, the MIC against Plasmodium falciparum was greater than 10 µg/mL.

In the assay with Plasmodium falciparum, `FC(F)(F)c1cccc(Nc2ncnc3ccc(NC(=S)Nc4ccc(Cl)cc4)cc23)c1` yielded an MIC of 10 µg/mL (≈ 21.1 µM).

The inhibition in vivo is the relative decrease from the control value, in per cent. Take `FC(F)(F)c1cccc(Nc2ncnc3ccc(NC(=S)Nc4ccc(Br)cc4)cc23)c1`: the “Ratio CC50/IC50” value in assay [1] turned out to be 67.1. Also, in the assay on Plasmodium falciparum, the IC50 was found to be 0.0392 µg/mL (≈ 0.0756 µM) and the MIC was 2 µg/mL (≈ 3.86 µM). The outcome in assay [2] was inactive. Further, the inhibition in vivo at 100 mg/kg in assay [3] was determined as 9.78%.

With `COc1ccc(Nc2ncnc3ccc(NC(=S)Nc4ccc(Br)cc4)cc23)cc1`, the “Ratio CC50/IC50” value in assay [1] came to 114.9. In the assay with Plasmodium falciparum, this compound came in with an IC50 of 0.0502 µg/mL (≈ 0.104 µM) and an MIC of 2 µg/mL (≈ 4.16 µM).

With `COc1ccc(Nc2ncnc3ccc(NC(=S)Nc4ccc(Br)cc4)cc23)cc1OC`, the “Ratio CC50/IC50” value in assay [1] worked out at 85.7. Further, in the assay on Plasmodium falciparum, the IC50 stood at 0.683 µg/mL (≈ 1.34 µM) and the lowest concentration to inhibit growth (MIC) was 2 µg/mL (≈ 3.92 µM).

Consider `COc1ccc(Nc2ncnc3ccc(NC(=S)Nc4cccc(Cl)c4)cc23)cc1`, for which the minimum inhibitory concentration (MIC) against Plasmodium falciparum was greater than 10 µg/mL.

For the compound `Fc1cccc(NC(=S)Nc2ccc3ncnc(Nc4cccc(C(F)(F)F)c4)c3c2)c1`, in the assay on Plasmodium falciparum, the MIC amounted to 10 µg/mL (≈ 21.9 µM).

Regarding `COc1cccc(Nc2ncnc3ccc(NC(=S)Nc4cccc(C#N)c4)cc23)c1`, the “Ratio CC50/IC50” value in assay [1] was determined as 453. In the assay with Plasmodium falciparum, this compound yielded an IC50 of 0.021 µg/mL (≈ 0.0492 µM) and an MIC of 1 µg/mL (≈ 2.34 µM).

As for `S=C(Nc1ccc(Cl)cc1)Nc1ccc2ncnc(Nc3ccccc3)c2c1`, the minimal inhibitory concentration (MIC) against Plasmodium falciparum was 2 µg/mL (≈ 4.93 µM).

For `COc1cccc(Nc2ncnc3ccc(NC(=S)Nc4ccc(Br)cc4)cc23)c1`, the Activity in assay [4] was 50%. In assay [1], the “Ratio CC50/IC50” value was found to be 187. Moreover, the inhibition in vivo at 100 mg/kg in assay [5] came to 99.9%. In the assay on Plasmodium falciparum, this compound had an IC50 of 0.106 µg/mL (≈ 0.22 µM) and an MIC of 1 µg/mL (≈ 2.08 µM). Moreover, the inhibition in vivo at 100 mg/kg in assay [3] was determined as 100%.

On to `S=C(Nc1ccc(Br)cc1)Nc1ccc2ncnc(Nc3ccccc3)c2c1`, for which it took 10 µg/mL (≈ 22.2 µM) to inhibit growth in the assay with Plasmodium falciparum (MIC).

Regarding `COc1ccc(Nc2ncnc3ccc(NC(=S)Nc4ccccc4)cc23)cc1OC`, the “Ratio CC50/IC50” value in assay [1] came to 90. In the assay with Plasmodium falciparum, this compound came in with a 50% inhibitory concentration (IC50) of 0.303 µg/mL (≈ 0.702 µM) and a minimal inhibitory concentration (MIC) of 2 µg/mL (≈ 4.63 µM).

Consider `S=C(Nc1ccccc1)Nc1ccc2ncnc(Nc3ccccc3)c2c1`, for which, in the assay on Plasmodium falciparum, the MIC was 2 µg/mL (≈ 5.38 µM).

Turning to `COc1ccc(Nc2ncnc3ccc(NC(=S)Nc4cccc5ccccc45)cc23)cc1OC`, the “Ratio CC50/IC50” value in assay [1] came to 133.8. In the assay with Plasmodium falciparum, this compound returned an IC50 of 0.207 µg/mL (≈ 0.43 µM) and an MIC of 2 µg/mL (≈ 4.15 µM).

Consider `S=C(Nc1cccc(Cl)c1)Nc1ccc2ncnc(Nc3cccc(Cl)c3)c2c1`, for which the “Ratio CC50/IC50” value in assay [1] is 556.3. For the same compound, the results for the inhibition in vivo at 100 mg/kg in assay [5] and in assay [3] were 16.1% and 77.2%, respectively. This compound also yielded an IC50 in the assay on Plasmodium falciparum of 0.0088 µg/mL (≈ 0.02 µM). It took 2 µg/mL (≈ 4.54 µM) to inhibit growth with Plasmodium falciparum (MIC).

Turning to `COc1ccc(Nc2ncnc3ccc(NC(=S)Nc4cccc(F)c4)cc23)cc1`, the “Ratio CC50/IC50” value in assay [1] was 206.4. In the assay with Plasmodium falciparum, this compound had an IC50 of 0.0532 µg/mL (≈ 0.127 µM) and an MIC of 2 µg/mL (≈ 4.77 µM).

In the assay on Plasmodium falciparum, `FC(F)(F)c1cccc(Nc2ncnc3ccc(NC(=S)Nc4cccc(Cl)c4)cc23)c1` gave an MIC of 10 µg/mL (≈ 21.1 µM).

With `COc1ccc(Nc2ncnc3ccc(NC(=S)Nc4ccccc4)cc23)cc1`, the “Ratio CC50/IC50” value in assay [1] came to 80.4. In the assay with Plasmodium falciparum, this compound yielded an IC50 of 0.243 µg/mL (≈ 0.604 µM) and an MIC of 2 µg/mL (≈ 4.98 µM).

Consider `FC(F)(F)c1cccc(Nc2ncnc3ccc(NC(=S)Nc4ccccc4)cc23)c1`, for which the “Ratio CC50/IC50” value in assay [1] turned out to be 69. In the assay on Plasmodium falciparum, this compound came in with an IC50 of 0.992 µg/mL (≈ 2.26 µM) and an MIC of 2 µg/mL (≈ 4.55 µM).

Compound `N#Cc1cccc(NC(=S)Nc2ccc3ncnc(Nc4cccc(Cl)c4)c3c2)c1` gave an MIC with Plasmodium falciparum greater than 10 µg/mL.

As for `COc1ccc(Nc2ncnc3ccc(NC(=S)Nc4cccc5ccccc45)cc23)cc1`, it took 10 µg/mL (≈ 22.1 µM) to inhibit growth against Plasmodium falciparum (MIC).

On to `COc1cccc(Nc2ncnc3ccc(NC(=S)Nc4cccc(Cl)c4)cc23)c1`, for which the “Ratio CC50/IC50” value in assay [1] worked out at 1615.3. In assay [5], the inhibition in vivo at 100 mg/kg is 28.4%. In the assay on Plasmodium falciparum, this compound displayed an IC50 of 0.0115 µg/mL (≈ 0.0264 µM) and an MIC of 2 µg/mL (≈ 4.59 µM). Besides, in assay [3], the inhibition in vivo at 100 mg/kg was 46.5%.

In the assay with Plasmodium falciparum, `COc1cccc(Nc2ncnc3ccc(NC(=S)Nc4ccc(Cl)cc4)cc23)c1` returned an MIC of 10 µg/mL (≈ 22.9 µM).

On to `COc1ccc(Nc2ncnc3ccc(NC(=S)Nc4cccc(Cl)c4)cc23)cc1OC`, for which 10 µg/mL (≈ 21.5 µM) was the least that counted as inhibitory in the assay with Plasmodium falciparum (MIC).

Consider `S=C(Nc1ccc(Br)cc1)Nc1ccc2ncnc(Nc3cccc(Cl)c3)c2c1`, for which, in assay [1], the “Ratio CC50/IC50” value stood at 1. In the assay with Plasmodium falciparum, this compound showed an IC50 of 0.526 µg/mL (≈ 1.09 µM) and an MIC of 2 µg/mL (≈ 4.13 µM).

In the case of `COc1ccc(Nc2ncnc3ccc(NC(=S)Nc4cccc(C#N)c4)cc23)cc1OC`, in the assay on Plasmodium falciparum, the MIC stood at 10 µg/mL (≈ 21.9 µM).

For the compound `Fc1cccc(NC(=S)Nc2ccc3ncnc(Nc4cccc(Cl)c4)c3c2)c1`, the inhibition in vivo at 100 mg/kg in assay [5] was 61.1%; in assay [3] it was 85.7%. Besides, the MIC against Plasmodium falciparum came to 10 µg/mL (≈ 23.6 µM).

In the assay on Plasmodium falciparum, `COc1ccc(Nc2ncnc3ccc(NC(=S)Nc4ccc(Cl)cc4)cc23)cc1` gave an MIC greater than 10 µg/mL.

The compound `N#Cc1cccc(NC(=S)Nc2ccc3ncnc(Nc4ccccc4)c3c2)c1` displayed an MIC against Plasmodium falciparum greater than 10 µg/mL.

The compound `COc1ccc(Nc2ncnc3ccc(NC(=S)Nc4ccc(Cl)cc4)cc23)cc1OC` yielded an MIC with Plasmodium falciparum of 10 µg/mL (≈ 21.5 µM).

As for `FC(F)(F)c1cccc(Nc2ncnc3ccc(NC(=S)Nc4cccc5ccccc45)cc23)c1`, in the assay with Plasmodium falciparum, the MIC was found to be 10 µg/mL (≈ 20.4 µM).

For the compound `S=C(Nc1ccccc1)Nc1ccc2ncnc(Nc3cccc(Cl)c3)c2c1`, the minimum inhibitory concentration (MIC) against Plasmodium falciparum amounted to 10 µg/mL (≈ 24.6 µM).

The compound `S=C(Nc1ccc2ncnc(Nc3ccccc3)c2c1)Nc1cccc2ccccc12` returned an MIC in the assay on Plasmodium falciparum of 2 µg/mL (≈ 4.74 µM).

For `S=C(Nc1ccc(Cl)cc1)Nc1ccc2ncnc(Nc3cccc(Cl)c3)c2c1`, in the assay on Plasmodium falciparum, it took 10 µg/mL (≈ 22.7 µM) to inhibit growth (MIC).

In the case of `Fc1cccc(NC(=S)Nc2ccc3ncnc(Nc4ccccc4)c3c2)c1`, in assay [1], the “Ratio CC50/IC50” value was determined as 70.3. For the same compound, in the assay on Plasmodium falciparum, the IC50 turned out to be 0.792 µg/mL (≈ 2.03 µM) and the MIC amounted to 2 µg/mL (≈ 5.14 µM).

Regarding `S=C(Nc1ccc2ncnc(Nc3cccc(Cl)c3)c2c1)Nc1cccc2ccccc12`, the minimum inhibitory concentration (MIC) in the assay on Plasmodium falciparum worked out at 10 µg/mL (≈ 21.9 µM).

As for `COc1ccc(Nc2ncnc3ccc(NC(=S)Nc4cccc(F)c4)cc23)cc1OC`, the “Ratio CC50/IC50” value in assay [1] worked out at 63.7. In the assay on Plasmodium falciparum, the IC50 came out at 0.385 µg/mL (≈ 0.857 µM) and it took 2 µg/mL (≈ 4.45 µM) to inhibit growth (MIC).

For `N#Cc1cccc(NC(=S)Nc2ccc3ncnc(Nc4cccc(C(F)(F)F)c4)c3c2)c1`, in assay [1], the “Ratio CC50/IC50” value is reported as 5.5. In the assay with Plasmodium falciparum, this compound gave an IC50 of 0.443 µg/mL (≈ 0.954 µM) and an MIC of 2 µg/mL (≈ 4.31 µM).

Consider `COc1cccc(Nc2ncnc3ccc(NC(=S)Nc4cccc5ccccc45)cc23)c1`, for which, in the assay on Plasmodium falciparum, inhibition of growth (MIC) required 10 µg/mL (≈ 22.1 µM).
